These results are taken from ChEMBL document CHEMBL1136992, “Further studies at neuropeptide s position 5: discovery of novel neuropeptide S receptor antagonists” (J Med Chem, 2009).

Test [1] addresses T1, Neuropeptide S receptor (Homo sapiens) (UniProt Q6W5P4).
T1 sequence (whole entry): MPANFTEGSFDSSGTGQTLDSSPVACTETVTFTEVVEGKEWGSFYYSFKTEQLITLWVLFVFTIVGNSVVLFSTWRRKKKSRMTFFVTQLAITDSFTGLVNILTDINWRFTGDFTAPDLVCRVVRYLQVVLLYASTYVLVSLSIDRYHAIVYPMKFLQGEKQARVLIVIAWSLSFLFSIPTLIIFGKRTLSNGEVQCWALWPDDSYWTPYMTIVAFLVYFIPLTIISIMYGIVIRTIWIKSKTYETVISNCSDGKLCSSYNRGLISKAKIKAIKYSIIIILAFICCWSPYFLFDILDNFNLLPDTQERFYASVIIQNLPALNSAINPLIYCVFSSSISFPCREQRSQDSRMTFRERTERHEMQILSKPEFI
The settings on record: HEK293.

The target of test [2] is Nociceptin receptor (Homo sapiens, UniProt P41146). Nature of the test: Antagonist activity at human recombinant NOP receptor expressed in CHO cells coexpressing alphaqi5 assessed as inhibition of N/OFQ-induced intracellular calcium mobilization. Format: functional, cell-based. (In general: A change in cytosolic calcium serves as a functional read-out for many receptors and channels.)

Test [3] addresses T2, Kappa-type opioid receptor (Homo sapiens, UniProt P41145). Nature of the test: Antagonist activity at human recombinant kappa opioid receptor expressed in CHO cells coexpressing alphaqi5 assessed as inhibition of dynorphin A-induced intracellular calcium mobilization at up to 10 uM. Format: functional, cell-based. A digest of the protocol:
(§1)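 Calcium mobilization in human receptor cells. NK-1, B2 and UT recombinant in CHO. MOP, DOP, KOP and NOP in CHO cells carrying chimeric Gαqi5. Native PAR2 in A549 cells. […] Mean ± SEM of three experiments in duplicate.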

Test [4] concerns the target T3, Neuropeptide S receptor (Mus musculus) (UniProt Q8BZP8).
T3 sequence (whole entry): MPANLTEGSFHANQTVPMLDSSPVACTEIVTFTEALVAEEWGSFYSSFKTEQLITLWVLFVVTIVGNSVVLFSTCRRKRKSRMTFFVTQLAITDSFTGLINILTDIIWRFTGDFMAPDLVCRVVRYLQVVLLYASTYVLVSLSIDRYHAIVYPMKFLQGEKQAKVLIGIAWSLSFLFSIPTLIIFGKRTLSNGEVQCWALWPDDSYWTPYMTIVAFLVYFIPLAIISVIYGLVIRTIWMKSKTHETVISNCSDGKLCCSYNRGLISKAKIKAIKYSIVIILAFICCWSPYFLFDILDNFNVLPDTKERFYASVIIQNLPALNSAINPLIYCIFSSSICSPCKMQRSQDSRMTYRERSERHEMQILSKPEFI
Nature of the test: Antagonist activity at mouse NPSR expressed in HEK293 cells assessed as inhibition of NPS-induced increase in intracellular calcium mobilization by Schild analysis at room temperature. Format: functional, cell-based. A digest of the protocol:
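Schild-type experiment in HEK293 cells expressing mouse NPSR by calcium mobilization, using NPS concentration-response curves with added antagonist, run under the earlier conditions without 37 °C and without post-injection mixing.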

Test [5] concerns the target T3, Neuropeptide S receptor (Mus musculus). Nature of the test: Agonist activity at mouse NPSR expressed in HEK293 cells up to 10 uM by calcium mobilization assay. It counts as functional, cell-based. In outline:
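HEK293 cells stably expressing mouse NPSR; intracellular calcium mobilization measured after peptide addition, concentration-response curves giving pEC50 and Emax as % over basal. Mean of at least four separate experiments performed in duplicate.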

Test [6] has as its target T2, Kappa-type opioid receptor. Nature of the test: Antagonist activity at human recombinant kappa opioid receptor expressed in CHO cells coexpressing alphaqi5 assessed as inhibition of dynorphin A-induced intracellular calcium mobilization. Format: functional, cell-based. In outline:
(§2)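 Calcium mobilization in human receptor cells. NK-1, B2 and UT recombinant in CHO. MOP, DOP, KOP and NOP in CHO cells carrying chimeric Gαqi5. Native PAR2 in A549 cells. Mean ± SEM of three experiments in duplicate.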

In test [7] the target is T4, Urotensin-2 receptor (Homo sapiens, UniProt Q9UKP6).
T4 sequence (Q9UKP6 whole entry): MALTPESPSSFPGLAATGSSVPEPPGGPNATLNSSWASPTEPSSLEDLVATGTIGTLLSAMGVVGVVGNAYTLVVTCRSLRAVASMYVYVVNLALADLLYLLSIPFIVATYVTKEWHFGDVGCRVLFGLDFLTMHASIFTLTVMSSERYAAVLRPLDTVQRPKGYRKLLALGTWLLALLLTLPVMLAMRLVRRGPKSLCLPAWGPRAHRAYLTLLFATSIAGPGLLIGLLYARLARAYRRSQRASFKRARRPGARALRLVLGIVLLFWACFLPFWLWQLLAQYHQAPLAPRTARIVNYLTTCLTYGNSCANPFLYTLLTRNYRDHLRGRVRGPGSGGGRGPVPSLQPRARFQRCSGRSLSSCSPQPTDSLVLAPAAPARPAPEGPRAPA
Nature of the test: Antagonist activity at human recombinant urotensin 2 receptor expressed in CHO cells assessed as inhibition of urotensin 2-induced intracellular calcium mobilization. It counts as functional, cell-based.

The target in test [8] is T5, B2 bradykinin receptor (Homo sapiens, UniProt P30411).
T5 sequence (P30411 whole entry): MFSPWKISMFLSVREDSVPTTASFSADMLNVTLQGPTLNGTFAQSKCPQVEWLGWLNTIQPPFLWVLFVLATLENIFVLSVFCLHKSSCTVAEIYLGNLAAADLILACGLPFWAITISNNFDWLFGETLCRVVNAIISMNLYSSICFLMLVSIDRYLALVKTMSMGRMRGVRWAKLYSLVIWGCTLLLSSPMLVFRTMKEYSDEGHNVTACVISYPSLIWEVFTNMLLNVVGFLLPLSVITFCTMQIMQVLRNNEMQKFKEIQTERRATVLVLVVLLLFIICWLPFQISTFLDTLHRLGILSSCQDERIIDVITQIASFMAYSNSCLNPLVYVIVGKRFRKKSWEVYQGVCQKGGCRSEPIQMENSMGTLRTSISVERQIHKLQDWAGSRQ
As to the kind of experiment: Antagonist activity at human recombinant bradykinin 2 receptor expressed in CHO cells assessed as inhibition of bradykinin-induced intracellular calcium mobilization. It counts as functional, cell-based. In outline: as §2

Test [9] addresses T3, Neuropeptide S receptor (Mus musculus). Nature of the test: Antagonist activity at mouse NPSR expressed in HEK293 cells assessed as inhibition of NPS-induced response by Schild analysis. It counts as functional, cell-based. A digest of the protocol:
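Calcium mobilization in HEK293 cells stably expressing mouse NPSR, at 37 °C with three mixing cycles after antagonist injection. NPS concentration-response curves were run without and with antagonist at 0.1-10 µM, and pKB with 95% confidence limits was derived from the curve shifts. Mean ± SEM of four separate experiments in duplicate.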

The target of test [10] is Substance-P receptor (Homo sapiens, UniProt P25103). As to the kind of experiment: Antagonist activity at human recombinant NK1 receptor expressed in CHO cells assessed as inhibition of substance P-induced intracellular calcium mobilization.
For test [11], the target named is Proteinase-activated receptor 2 (Homo sapiens) (UniProt P55085). As to the kind of experiment: Antagonist activity at human recombinant PAR2 expressed in A549 cells assessed as inhibition of SLIGKV-NH2-induced intracellular calcium mobilization at up to 10 uM. It counts as functional, cell-based.
Test [12] has as its target T6, Proteinase-activated receptor 2 (Homo sapiens, UniProt P55085).
T6 sequence (P55085 whole entry): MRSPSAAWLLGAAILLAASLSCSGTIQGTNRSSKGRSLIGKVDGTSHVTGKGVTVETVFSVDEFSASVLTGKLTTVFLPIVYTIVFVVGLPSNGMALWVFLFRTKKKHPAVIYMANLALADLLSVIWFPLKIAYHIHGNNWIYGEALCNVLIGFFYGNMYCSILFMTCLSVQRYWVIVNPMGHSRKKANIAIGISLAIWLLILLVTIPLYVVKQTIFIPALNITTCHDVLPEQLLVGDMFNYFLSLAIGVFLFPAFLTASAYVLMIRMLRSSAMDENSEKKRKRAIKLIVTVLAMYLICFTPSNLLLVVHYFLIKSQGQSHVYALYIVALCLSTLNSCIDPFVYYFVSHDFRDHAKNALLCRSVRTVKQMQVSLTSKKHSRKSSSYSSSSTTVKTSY
As to the kind of experiment: Antagonist activity at human recombinant PAR2 expressed in A549 cells assessed as inhibition of SLIGKV-NH2-induced intracellular calcium mobilization. Format: functional, cell-based.

For test [13], the target named is T7, B2 bradykinin receptor (Homo sapiens) (UniProt P30411).
T7 sequence (whole entry): T5 sequence (P30411 whole entry)
Nature of the test: Antagonist activity at human recombinant bradykinin 2 receptor expressed in CHO cells assessed as inhibition of bradykinin-induced intracellular calcium mobilization at up to 10 uM. Format: functional, cell-based. A digest of the protocol:
as §1

The target in test [14] is T3, Neuropeptide S receptor (Mus musculus). Nature of the test: Antagonist activity at mouse NPSR expressed in HEK293 cells assessed as inhibition of NPS-induced response. It counts as functional, cell-based. A digest of the protocol:
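HEK293 cells stably expressing mouse NPSR, calcium mobilization. Inhibition response curves to test peptides against 30 nM NPS, run at 37 °C with three up-and-down mixing cycles right after antagonist injection to aid diffusion. Mean of at least four separate experiments performed in duplicate.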

Test [15] has as its target T8, Mu-type opioid receptor (Homo sapiens, UniProt P35372). As to the kind of experiment: Antagonist activity at human recombinant mu opioid receptor expressed in CHO cells coexpressing alphaqi5 assessed as inhibition of dermorphin-induced intracellular calcium mobilization at up to 10 uM. It counts as functional, cell-based. A digest of the protocol:
as §1

Test [16] addresses T9, Delta-type opioid receptor (Homo sapiens, UniProt P41143). Nature of the test: Antagonist activity at human recombinant delta opioid receptor expressed in CHO cells coexpressing alphaqi5 assessed as inhibition of DPDPE-induced intracellular calcium mobilization at up to 10 uM. Format: functional, cell-based. A digest of the protocol:
as §2

Test [17] has as its target T9, Delta-type opioid receptor. As to the kind of experiment: Antagonist activity at human recombinant delta opioid receptor expressed in CHO cells coexpressing alphaqi5 assessed as inhibition of DPDPE-induced intracellular calcium mobilization. It counts as functional, cell-based. A digest of the protocol: as §2
The target of test [18] is T8, Mu-type opioid receptor. As to the kind of experiment: Antagonist activity at human recombinant mu opioid receptor expressed in CHO cells coexpressing alphaqi5 assessed as inhibition of dermorphin-induced intracellular calcium mobilization. It counts as functional, cell-based.

Each structure is given as a SMILES string. The source made the active and inactive calls. The rule behind the calls is not given here. Square brackets hold non-standard residues; d marks the D form. Peptide text beside a SMILES is read from it. dTle = CC(C)(C)[C@@H](N)C(=O)O

T9 sequence (P41143 whole entry): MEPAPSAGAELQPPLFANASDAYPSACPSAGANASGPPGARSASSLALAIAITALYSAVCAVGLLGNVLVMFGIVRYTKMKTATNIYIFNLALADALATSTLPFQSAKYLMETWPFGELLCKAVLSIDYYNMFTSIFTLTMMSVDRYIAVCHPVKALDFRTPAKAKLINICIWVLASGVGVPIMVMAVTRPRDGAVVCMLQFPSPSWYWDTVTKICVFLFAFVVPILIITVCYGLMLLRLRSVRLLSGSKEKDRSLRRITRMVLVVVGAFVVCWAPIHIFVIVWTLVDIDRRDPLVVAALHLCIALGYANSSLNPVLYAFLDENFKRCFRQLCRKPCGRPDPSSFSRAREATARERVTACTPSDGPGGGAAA
T8 sequence (P35372 whole entry): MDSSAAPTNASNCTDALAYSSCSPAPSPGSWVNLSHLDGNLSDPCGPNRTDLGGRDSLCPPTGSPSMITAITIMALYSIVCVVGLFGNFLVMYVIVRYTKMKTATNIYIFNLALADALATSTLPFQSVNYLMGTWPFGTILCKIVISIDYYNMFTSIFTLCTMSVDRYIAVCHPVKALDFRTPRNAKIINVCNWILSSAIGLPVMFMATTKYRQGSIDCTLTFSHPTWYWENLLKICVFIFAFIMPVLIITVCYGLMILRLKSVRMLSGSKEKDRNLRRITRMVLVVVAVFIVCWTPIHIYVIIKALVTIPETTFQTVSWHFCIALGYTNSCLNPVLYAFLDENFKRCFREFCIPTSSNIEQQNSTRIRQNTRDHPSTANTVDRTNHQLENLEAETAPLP
T2 sequence (P41145 whole entry): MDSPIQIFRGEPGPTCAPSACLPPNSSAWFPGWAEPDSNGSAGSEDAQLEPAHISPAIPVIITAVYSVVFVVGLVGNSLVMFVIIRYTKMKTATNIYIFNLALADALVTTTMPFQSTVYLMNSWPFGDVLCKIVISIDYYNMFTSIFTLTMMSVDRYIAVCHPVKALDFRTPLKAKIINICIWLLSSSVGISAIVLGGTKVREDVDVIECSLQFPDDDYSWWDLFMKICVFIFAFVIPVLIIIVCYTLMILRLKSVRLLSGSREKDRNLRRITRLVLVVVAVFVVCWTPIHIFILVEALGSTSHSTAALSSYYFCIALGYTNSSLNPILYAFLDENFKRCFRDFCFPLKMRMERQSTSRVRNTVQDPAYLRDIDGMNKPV
Nociceptin receptor, sequence (P41146 whole entry): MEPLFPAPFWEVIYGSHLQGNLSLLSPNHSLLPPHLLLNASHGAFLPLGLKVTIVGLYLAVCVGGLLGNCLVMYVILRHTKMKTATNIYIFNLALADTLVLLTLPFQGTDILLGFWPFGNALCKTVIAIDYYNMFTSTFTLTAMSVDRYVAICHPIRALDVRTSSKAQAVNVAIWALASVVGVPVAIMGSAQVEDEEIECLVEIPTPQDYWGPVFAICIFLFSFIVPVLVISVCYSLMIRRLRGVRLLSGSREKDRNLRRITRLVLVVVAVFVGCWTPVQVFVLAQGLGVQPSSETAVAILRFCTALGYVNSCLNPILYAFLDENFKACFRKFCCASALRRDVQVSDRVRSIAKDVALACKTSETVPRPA
Substance-P receptor, sequence (P25103 whole entry): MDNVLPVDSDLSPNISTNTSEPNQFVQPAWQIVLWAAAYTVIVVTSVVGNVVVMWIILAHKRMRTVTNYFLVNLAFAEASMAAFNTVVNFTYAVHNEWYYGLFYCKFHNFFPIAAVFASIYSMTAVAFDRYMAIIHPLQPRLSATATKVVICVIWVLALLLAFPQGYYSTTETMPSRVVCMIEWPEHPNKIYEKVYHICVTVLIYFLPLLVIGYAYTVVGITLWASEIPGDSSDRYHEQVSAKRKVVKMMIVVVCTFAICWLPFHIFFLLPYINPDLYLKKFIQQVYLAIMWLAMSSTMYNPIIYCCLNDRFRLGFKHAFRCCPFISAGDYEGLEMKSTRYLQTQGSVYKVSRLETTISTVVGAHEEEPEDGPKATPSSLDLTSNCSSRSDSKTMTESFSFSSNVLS

What is called pKb is the negative decadic logarithm of the Kb, by convention in mol/L. For the molecule `O=C(NCc1ccc(F)cc1)N1CCN2C(=O)OC(c3ccccc3)(c3ccccc3)C2C1` (stereo not given), the pKb in test [1] worked out at 7.5.
Broadly, the EC50 is the concentration that produces a half-maximal response. Usually Emax stands for the maximal effect, on the per cent scale that the assay sets. Consider `CSCC[C@H](NC(=O)CNC(=O)[C@@H](NC(=O)CNC(=O)[C@@H](NC(=O)[C@H](NC(=O)[C@H](CC(N)=O)NC(=O)[C@H](CCCNC(=N)N)NC(=O)[C@H](Cc1ccccc1)NC(=O)[C@@H](N)CO)C(C)(C)C)C(C)C)[C@@H](C)O)C(=O)N[C@@H](CCCCN)C(=O)N[C@@H](CCCCN)C(=O)N[C@H](C(=O)N[C@@H](CO)C(=O)N[C@@H](Cc1ccccc1)C(=O)N[C@@H](CCC(N)=O)C(=O)N[C@@H](CCCNC(=N)N)C(=O)N[C@@H](C)C(=O)N[C@@H](CCCCN)C(=O)N[C@@H](CO)C(=O)O)[C@@H](C)O` (H-SFRN[dTle]VGTGMKKTSFQRAKS-OH), for which the EC50 is 0.282 nM in [2]; 2.34 nM in [6]; 3.47 nM in [7]; 0.0339 nM in [8]; 0.049 nM in test [10]; 31600 nM in [12]. Also, the values for the EC50 in test [17] and in test [18] were 1.95 nM and 11 nM, respectively. Further, the Emax in test [3] is 139%; in test [4], less than 50%; in test [11], 445%; in test [13] it was 115%; in test [15], 186%; in test [16] it was 177%. For the same molecule, the Emax entry in test [5] is “inactive”. In addition, the Activity entry in test [9] was “Dose-dependent effect”. Also, the pKb in test [14] came out at 7.06.
`CSCC[C@H](NC(=O)CNC(=O)[C@@H](NC(=O)CNC(=O)[C@@H](NC(=O)[C@H](NC(=O)[C@H](CC(N)=O)NC(=O)[C@H](CCCNC(=N)N)NC(=O)[C@H](Cc1ccccc1)NC(=O)[C@@H](N)CO)C(C)C)C(C)C)[C@@H](C)O)C(=O)N[C@@H](CCCCN)C(=O)N[C@@H](CCCCN)C(=O)N[C@H](C(=O)N[C@@H](CO)C(=O)N[C@@H](Cc1ccccc1)C(=O)N[C@@H](CCC(N)=O)C(=O)N[C@@H](CCCNC(=N)N)C(=O)N[C@@H](C)C(=O)N[C@@H](CCCCN)C(=O)N[C@@H](CO)C(=O)O)[C@@H](C)O` (H-SFRN[dV]VGTGMKKTSFQRAKS-OH): the Emax entry in [5] was “inactive”. Further, the pKb in [14] was found to be 6.54.
